Source: PubChem
Shown are actives, neighbours in structure and some others; about 2.9% of the full set was active somewhere.
SENP1 FRET inh – inhibitors of human SENP1 SUMO protease catalytic domain | AID 624204 | 0.21% of 360,000 active | recombinant SENP1 catalytic domain, CyPet-SUMO1-YPet FRET cleavage | inhibition, % at 10 µM;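 active = inhibition at least 30% at 10 µM, raw YFP signal under a set limit, fluorescence ratio 0.5 to 1.5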
Target sequence (Q9P0U3 419-644 limits assumed): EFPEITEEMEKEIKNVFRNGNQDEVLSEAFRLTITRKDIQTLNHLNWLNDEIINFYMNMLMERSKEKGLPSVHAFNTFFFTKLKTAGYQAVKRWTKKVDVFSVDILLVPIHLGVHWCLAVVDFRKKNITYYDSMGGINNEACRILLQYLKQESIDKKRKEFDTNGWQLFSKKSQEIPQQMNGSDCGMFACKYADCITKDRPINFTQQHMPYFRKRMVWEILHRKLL
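Compound: 10 µM single point, 0.5% DMSO; Test system: hSENP1 catalytic domain, recombinant; Timing: 50 min reaction at room temperature; Technique: FRET, CFP and YFP emission; Control set: no-enzyme wells low, DMSO-plus-enzyme wells high control.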
HSP90 refold inh – blocks HSP90-mediated luciferase refolding in reticulocyte lysate; Rabbit reticulocyte lysate, luciferase refolding luminescence, 3 h; inhibition, % at 5.6 µM; AID 1789; 0.91% of 290,000 active;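 active = inhibition above the screen-wide mean plus 3 SD, computed separately per campaign, cut at about 16% in these data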;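 note: inhibitors lower the luminescence because luciferase stays unfolded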
SENP7 inh – inhibitors of human SENP7 protease. Q9BQF6. recombinant SENP7, Z-RLRGG-aminoluciferin luminescence, 40 min. inhibition, % at 5 µM. 1.5% of 330,000 active. AID 434973;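 active = inhibition above about 50% at the single test dose, limit read from the data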
SENP8 block-1 – SENP8 (human) protease inhibition; Q96LD8; recombinant SENP8, Nedd8 substrate fluorescence; inhibition, % at 20 µM; 0.64% of 360,000 active; AID 602440; in the data active = inhibition mostly above about 40%, no sharp cut-off; inactive = mostly below about 27%
Target sequence (Q96LD8 whole entry, looked up): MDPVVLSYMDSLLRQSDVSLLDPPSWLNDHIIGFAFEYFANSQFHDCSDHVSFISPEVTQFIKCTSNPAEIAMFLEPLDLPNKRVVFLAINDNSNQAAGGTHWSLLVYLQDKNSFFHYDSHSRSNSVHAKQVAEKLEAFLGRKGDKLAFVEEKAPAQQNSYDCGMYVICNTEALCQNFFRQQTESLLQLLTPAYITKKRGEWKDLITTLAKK
SENP6 inh – blocks the human protease SENP6. Q9GZR1. Recombinant SENP6 catalytic domain, aminoluciferin luminescence. inhibition, % at 10 µM. 1.8% of 330,000 active;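 active = inhibition above about 50% at the single tested dose, limit read from the data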
SENP8 block-2 – SENP8 protease inhibition. Q96LD8. purified SENP8, Z-RLRGG-aminoluciferin cleavage, luminescence. inhibition, % at 10 µM. 1.2% of 330,000 active. AID 2540; in the data active = inhibition above about 50%
SENP8 conf – confirmation of human SENP8 protease inhibitors. shares compounds with SENP8 block-1. 15% of 1,400 active. inhibition, % at 25 µM. purified SENP8, Nedd8-AMC/pro-Nedd8 cleavage fluorescence, 30 min. AID 624319; in the data active = inhibition mostly above about 39%, no sharp cut-off; inactive = mostly below about 34%
Large screens that a line does not name were inactive (follow-up assays come after a bar, where shown).

O=C(O)C1CC(=O)N(C2CCCCC2)C1c1ccccc1 (stereo not drawn)	SENP8 block-1 40.9 | SENP8 conf inactive
Cc1ccc(S(=O)(=O)N2C[C@H]3C(=O)C[C@@H](c4ccccc4F)N(S(=O)(=O)c4ccc(C)cc4)[C@H]3C[C@H]2c2ccccc2)cc1	none (no result: HSP90 refold inh, SENP7 inh, SENP6 inh, SENP8 block-2)
Cc1[nH]n(-c2ccc(Cl)cc2)c(=O)c1C=Nc1ccc(S(=O)(=O)N2CCOCC2)cc1	SENP8 block-1 47 | SENP8 conf inactive
Cc1cc(=O)n(-c2ccc3ccccc3n2)[nH]1	SENP8 block-1 46.9 | SENP8 conf inactive
C/C(=N\O)C(C)(C)Nc1cccc(Br)c1	none
CC1CCCN(S(=O)(=O)c2ccc(NC(=O)C3CCN(C(=O)c4ccco4)CC3)cc2)C1 (stereo not drawn)	none
O=C1CC(c2ccco2)CC(O)=C1C=NCC1CCNCC1 (stereo not drawn)	SENP8 block-1 65.3 | SENP8 conf inactive
COc1ccc(OC)cc1	none (no result: HSP90 refold inh)
CCC(CC)=NNc1ccc(S(N)(=O)=O)cc1[N+](=O)[O-]	SENP8 block-1 47 | SENP8 conf inactive
Cc1cc(=O)[nH]c(N/N=C/C(C)c2ccccc2)n1 (stereo not drawn)	SENP8 block-1 47 | SENP8 conf inactive
CCNc1nc(NCC)nc(OCC(=O)O)n1	SENP8 block-1 45.9 | SENP8 conf inactive
O=C(CSC1=NNC(c2ccccn2)S1)Nc1ccccc1 (stereo not drawn)	SENP8 block-1 48 | SENP8 conf inactive
O=C(O)c1ccccc1C(=O)N1N=C(c2ccccc2)CC1c1ccccc1O (stereo not drawn)	none
O=S(=O)(c1ccccc1)N1CCN(C2CCCCCCC2)CC1	SENP8 block-1 41 | SENP8 conf inactive
COC(=O)C1=COC(OC2OC(CO)C(O)C(O)C2O)C2C1C=CC2(O)CO (stereo not drawn)	SENP8 block-1 40.7 (no result: HSP90 refold inh) | SENP8 conf inactive
CCc1ccc(OC)c(S(=O)(=O)Nc2ccc(Cc3ccncc3)cc2)c1	none
CCS(=O)(=O)N1CCN(c2ccc([N+](=O)[O-])c(NC(C)c3ccccc3)c2)CC1 (stereo not drawn)	SENP8 block-1 60.2 | SENP8 conf inactive
CCOc1[nH]n(-c2ccccc2)c(=O)c1C=Nc1ccc(C(=O)OC)cc1	SENP8 block-1 54 | SENP8 conf inactive
COc1ccc(CCNC(=O)CNS(=O)(=O)c2ccc(Cl)cc2)cc1	none (no result: HSP90 refold inh)
CN(C)C(=O)c1cccc(-c2cccc(-c3nc(C(=O)NCc4ccccc4)cc4c3[C@@H](CCO)N(S(=O)C(C)(C)C)C4)c2)c1 (stereo partly drawn)	none (no result: HSP90 refold inh, SENP7 inh, SENP6 inh, SENP8 block-2)
COC(=O)CNC(=O)c1ccccc1	SENP8 block-1 50.8 (no result: HSP90 refold inh) | SENP8 conf inactive
O=S(=O)(c1ccccc1)N1CCN(S(=O)(=O)c2ccccc2)C1	SENP8 block-1 41 | SENP8 conf inactive
O=c1cc(CO)[nH]cc1OCc1ccccc1	SENP8 block-1 45.9 | SENP8 conf inactive
CCOc1ncccc1C(=O)NCC(c1ccco1)N1CCCCC1 (stereo not drawn)	none (no result: HSP90 refold inh)
Nc1ccc(/C=C/C(=O)c2ccco2)cc1	none
O=C(NCc1ccccn1)c1ccc(Cl)s1	none
Cc1[nH]nc(N2CCCCC2)c1[N+](=O)[O-]	SENP8 block-1 44.2 | SENP8 conf inactive
CCOc1[nH]n(-c2ccccc2)c(=O)c1C=Nc1ccc(Cl)cc1	SENP8 block-1 40 | SENP8 conf inactive
O=C(NCCNc1ccc([N+](=O)[O-])cc1C(F)(F)F)c1ccccc1F	SENP8 block-1 43.5 | SENP8 conf inactive
CCOc1ccccc1C(=O)Nc1nnc(SCC(=O)N2CCCC2)s1	none (no result: HSP90 refold inh, SENP7 inh, SENP6 inh, SENP8 block-2)
CC(=O)Nc1ccc(NC(=O)COc2cc(O)c3c(c2)OC(C)(C)CC3=O)cc1	SENP8 block-1 40.8 | SENP8 conf inactive
C[N+](C)(C)C[C@H](O)CC(=O)[O-]	SENP8 block-1 45.1 (no result: HSP90 refold inh) | SENP8 conf inactive
Cc1ccccc1NCC(=O)N/N=C/c1c(C)c(C(=O)c2ccc(Cl)cc2)n2ccccc12	none
Cc1cccc(C(=O)Nc2ccc(C(=O)N/N=C/c3ccc4c(c3)OCO4)cc2)c1	none
COc1ccc(C(=O)c2ccc(-c3ccc(OC)cc3)nc2)cc1	none
CS(=O)(=O)c1ccc2nc(NC(=O)c3ccc(Cl)cc3)sc2c1	none
CC(=O)c1cccc(NS(=O)(=O)N2CCCCC2)c1	SENP8 block-1 41.0 | SENP8 conf inactive
COc1ccc(C)cc1-n1nnnc1SCc1nc(N)nc(N(C)C)n1	none (no result: HSP90 refold inh, SENP7 inh, SENP6 inh, SENP8 block-2)
Cc1ccc(NNC(N)=S)cc1Cl	SENP8 block-1 59.8 | SENP8 conf inactive
Cc1c(CCC(=O)N[C@@H](CC(C)C)C(=O)O)c(=O)oc2cc3oc4c(c3cc12)CCCC4	none
CCOc1ccc(NC(=O)C(CC(=O)O)Cc2ccc(C)cc2)cc1 (stereo not drawn)	none
COc1ccccc1/C=C/C(=O)Nc1cccnc1	none
CN(C)C(CNC(=O)c1ccccc1OCc1ccc(Cl)cc1)c1ccco1 (stereo not drawn)	none (no result: HSP90 refold inh)
C/C(=N\Nc1ccc(S(N)(=O)=O)cc1[N+](=O)[O-])c1ccc2c(c1)OCO2	SENP8 block-1 47 (no result: SENP7 inh, SENP6 inh, SENP8 block-2) | SENP8 conf inactive
O=C(OCc1c(-c2ccccc2)ncc2ccccc12)N1CCOCC1	none (no result: HSP90 refold inh)
O=C(CCS(=O)(=O)c1cccc2nonc12)NCCc1ccccc1	SENP8 block-1 41 | SENP8 conf inactive
CC1(C)C[C@H]2C3=CCC4[C@@]5(C)CC[C@H](O)[C@](C)(CO)C5CC[C@@]4(C)[C@]3(C)CC[C@@]2(C)[C@H](O)[C@@H]1O (stereo partly drawn)	SENP8 block-1 40.4 (no result: HSP90 refold inh) | SENP8 conf inactive
CCOc1ccc(N/C=C/C(=O)c2ccc(C)cc2)c([N+](=O)[O-])c1	SENP8 block-1 42.6 | SENP8 conf inactive
O=C(NCCCN1CCOCC1)C(=O)N/N=C/c1ccccc1O	none
CCC(=NCc1ccccc1)C1=C(O)C(C(=O)OC)C(C)(C)CC1=O (stereo not drawn)	none
Cc1noc(NS(=O)(=O)c2ccc(NC(=O)CCC3CCCC3)cc2)c1C	SENP8 block-1 42.7 | SENP8 conf inactive
CC(=O)c1ccc(NC(=O)Oc2ccccc2)cc1	none
CC(C)[C@H](NC(=O)N1c2ccccc2NC(=O)[C@@H]1C(C)C)C(=O)N[C@@H](Cc1ccccc1)C(=O)O	SENP8 block-1 54 | SENP8 conf inactive
COc1ccc(C(=O)NC(C)CCc2ccccc2)cc1[N+](=O)[O-] (stereo not drawn)	none
CC(C)[C@H](NC(=O)N1CC(=O)Nc2ccccc21)C(=O)N[C@H](Cc1c[nH]c2ccccc12)C(=O)O	SENP8 block-1 44 | SENP8 conf inactive
Cc1ccccc1-c1cnc(C(O)c2ccc(-c3ccccc3)cc2)[nH]1 (stereo not drawn)	SENP8 block-1 41 (no result: HSP90 refold inh, SENP7 inh, SENP6 inh, SENP8 block-2) | SENP8 conf inactive
CCCS(=O)(=O)N1CCCC(C(=O)Oc2ccc(Cl)cc2)C1 (stereo not drawn)	none
